Type in all cases: cell-based
For assay [1], the target named is Sodium-dependent noradrenaline transporter (Homo sapiens, UniProt P23975). In words: Inhibition of re-uptake of [3H]MPP+ at human NET expressed in HEK293 cells preincubated for 5 mins followed by […] addition measured after 3 min by liquid scintillation counting. The method, boiled down:
(§1)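 HEK293 cells stably expressing human DAT or NET, seeded on PDL-coated plates 24 h before. Preincubated 5 min in Krebs–HEPES buffer pH 7.3 with compound at 0.001 μM to 1 mM (DMSO stock diluted in buffer). Substrate then added: 0.2 μM [3H]dopamine for DAT, 1 min; 0.05 μM [3H]MPP+ for NET, 3 min. Room temperature. Uptake stopped with ice-cold buffer. Cells lysed in 1% SDS and counted by scintillation. Unspecific uptake defined with 10 μM mazindol. IC50 by nonlinear regression.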

The target of assay [2] is Sodium-dependent serotonin transporter (Homo sapiens, UniProt P31645). The assay is described as follows: Inhibition of re-uptake of [3H]-5-HT at human SERT expressed in HEK293 cells preincubated for 5 mins followed by [3H]-dopamine addition measured after 1 min by liquid scintillation counting.
Assay [3] addresses T1, Sodium-dependent dopamine transporter (Homo sapiens, UniProt Q01959). The assay is described as follows: Inhibition of re-uptake of [3H]-dopamine at human DAT expressed in HEK293 cells preincubated for 5 mins followed by [3H]-dopamine addition measured after 1 min by liquid scintillation counting. The method, boiled down: as §1
Assay [4] addresses T1, Sodium-dependent dopamine transporter. In words: Displacement of [3H]WIN 35,428 from human DAT expressed in HEK293 cells at 2 and 4 uM after 30 mins in presence of increasing concentration of cocaine by liquid scintillation counting. In short, it runs like this: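 Intact HEK-DAT cells on PDL-coated plates, in binding buffer (HEPES, NaCl, KCl, CaCl2, MgCl2, 10 μM ZnCl2, glucose, pH 7,3). Incubated with ~10 nM [3H]WIN 35,428, fixed concentrations of test compound and cocaine 0.001–1 μM, 30 min at 25 °C. Nonspecific binding defined with 30 μM mazindol. Cells lysed in 1% SDS and counted by scintillation. Reciprocal of bound (fmol) plotted against cocaine concentration as Dixon plot. Three experiments in triplicate, mean ± SD.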
Background: Loss of bound radioactivity is the signal in a displacement assay; it reports binding, not function.

Calls of active or inactive are those of the source. The rule behind the calls is not given here.

T1 sequence (Q01959 whole entry): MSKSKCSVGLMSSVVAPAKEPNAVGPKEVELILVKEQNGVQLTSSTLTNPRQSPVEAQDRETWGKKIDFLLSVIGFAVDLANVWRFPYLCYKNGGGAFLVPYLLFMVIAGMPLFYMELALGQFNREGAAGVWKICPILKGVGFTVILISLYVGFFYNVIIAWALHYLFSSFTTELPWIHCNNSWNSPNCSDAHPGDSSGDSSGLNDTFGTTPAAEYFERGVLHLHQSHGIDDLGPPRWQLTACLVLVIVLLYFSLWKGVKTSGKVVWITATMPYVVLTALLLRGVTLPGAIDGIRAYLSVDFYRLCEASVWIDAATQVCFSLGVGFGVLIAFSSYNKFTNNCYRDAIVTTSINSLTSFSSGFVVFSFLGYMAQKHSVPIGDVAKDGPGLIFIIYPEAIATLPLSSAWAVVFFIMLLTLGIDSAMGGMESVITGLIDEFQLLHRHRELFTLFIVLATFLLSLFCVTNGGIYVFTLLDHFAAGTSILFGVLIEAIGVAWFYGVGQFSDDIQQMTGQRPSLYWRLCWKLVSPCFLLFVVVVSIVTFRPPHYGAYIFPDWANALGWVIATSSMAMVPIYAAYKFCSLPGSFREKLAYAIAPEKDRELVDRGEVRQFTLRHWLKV
Sequence of Sodium-dependent serotonin transporter (P31645 whole entry): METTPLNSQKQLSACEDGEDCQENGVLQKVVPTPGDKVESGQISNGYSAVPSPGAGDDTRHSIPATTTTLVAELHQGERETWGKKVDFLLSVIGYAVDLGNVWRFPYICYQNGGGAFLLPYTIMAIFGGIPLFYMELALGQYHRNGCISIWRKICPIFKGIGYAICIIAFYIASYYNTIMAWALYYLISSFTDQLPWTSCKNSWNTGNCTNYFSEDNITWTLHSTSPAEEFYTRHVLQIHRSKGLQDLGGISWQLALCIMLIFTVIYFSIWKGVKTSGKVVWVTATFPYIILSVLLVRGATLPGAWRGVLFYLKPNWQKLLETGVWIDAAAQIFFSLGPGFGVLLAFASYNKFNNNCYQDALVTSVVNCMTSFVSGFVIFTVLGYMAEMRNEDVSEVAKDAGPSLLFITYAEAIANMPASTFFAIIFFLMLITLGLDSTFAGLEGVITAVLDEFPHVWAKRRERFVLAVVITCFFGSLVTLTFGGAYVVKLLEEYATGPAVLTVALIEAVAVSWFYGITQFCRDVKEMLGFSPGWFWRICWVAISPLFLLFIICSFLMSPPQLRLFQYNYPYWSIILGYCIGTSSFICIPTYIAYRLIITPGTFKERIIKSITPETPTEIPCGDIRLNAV
Sequence of Sodium-dependent noradrenaline transporter (P23975 whole entry): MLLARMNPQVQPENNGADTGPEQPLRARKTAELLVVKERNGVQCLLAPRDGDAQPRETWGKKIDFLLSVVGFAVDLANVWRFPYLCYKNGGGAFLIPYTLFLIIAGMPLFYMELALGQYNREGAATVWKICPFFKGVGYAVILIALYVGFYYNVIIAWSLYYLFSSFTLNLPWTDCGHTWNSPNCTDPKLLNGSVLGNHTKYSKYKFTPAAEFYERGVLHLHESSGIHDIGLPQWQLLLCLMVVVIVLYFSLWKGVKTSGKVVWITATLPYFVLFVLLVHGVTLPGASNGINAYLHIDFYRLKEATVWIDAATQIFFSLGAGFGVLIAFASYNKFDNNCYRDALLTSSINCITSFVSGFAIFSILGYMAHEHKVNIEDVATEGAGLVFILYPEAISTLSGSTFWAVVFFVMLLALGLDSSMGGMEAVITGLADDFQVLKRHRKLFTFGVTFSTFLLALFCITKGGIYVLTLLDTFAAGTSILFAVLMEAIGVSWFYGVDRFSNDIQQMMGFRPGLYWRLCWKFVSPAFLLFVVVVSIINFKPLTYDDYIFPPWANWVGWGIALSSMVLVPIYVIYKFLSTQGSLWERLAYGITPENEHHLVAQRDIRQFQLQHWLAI

Take `[O-][S+](Cc1cc(C2CC2)on1)C(c1ccccc1)c1ccccc1` (stereo unspecified): the half-maximal inhibitory concentration (IC50) (in general, the point on the concentration scale where inhibition reaches its midpoint) in assay [1] (hek293) was “Not Active”; in assay [2] (hek293), “Not Active”; in assay [3] (read-out: IC50), 38.6 µM.

`[O-][S+](Cc1nc(C(F)(F)F)no1)C(c1ccccc1)c1ccccc1` (stereo unspecified): the figures for the IC50 in assay [1] (read-out: IC50), in assay [2] (read-out: IC50) and in assay [3] (read-out: IC50) were 71 µM, 209 µM and 43.7 µM, respectively.

Consider `[O-][S+](Cc1nc(O)cc(C(F)(F)F)n1)C(c1ccccc1)c1ccccc1` (stereo unspecified), for which the IC50 result is “Not Active” in assay [1] (hek293), “Not Active” in assay [2] (hek293) and 40.4 µM in assay [3] (read-out: IC50).

Consider `[O-][S@+](Cc1cccs1)[C@H](c1ccccc1)c1ccc(Br)cc1`, for which the IC50 entry is “Not Active” in assay [1] (hek293), “Not Active” in assay [2] (hek293) and 1.5 µM in assay [3] (read-out: IC50).

On to `[O-][S+](Cc1csc(Br)c1)C(c1ccccc1)c1ccccc1` (stereo unspecified), for which the IC50 in assay [1] (read-out: IC50) is 67.2 µM; in assay [2] (read-out: IC50) it was 44.7 µM; in assay [3] (read-out: IC50) it was 16.6 µM.

For `CC(C)c1nnsc1C[S+]([O-])C(c1ccccc1)c1ccccc1` (stereo unspecified), the figures for the IC50 in assay [1] (read-out: IC50), in assay [2] (hek293) and in assay [3] (read-out: IC50) were 30 µM, “Not Active” and 69.1 µM, respectively.

As to `[O-][S+](Cc1ccncc1)C(c1ccccc1)c1ccccc1` (stereo unspecified), the IC50 result was “Not Active” in assay [1] (hek293), “Not Active” in assay [2] (hek293) and 63.5 µM in assay [3] (read-out: IC50).

Take `[O-][S+](Cc1cccs1)C(c1ccccc1)c1ccc(Br)cc1` (stereo in doubt; 11c): the IC50 entry in assay [1] (hek293) is “Not Active”; in assay [2] (hek293), “Not Active”; in assay [3] (read-out: IC50), 4.2 µM.

With `Cc1nc(O)cc(C[S+]([O-])C(c2ccccc2)c2ccccc2)n1` (stereo unspecified), the values for the IC50 result in assay [1] (hek293), in assay [2] (hek293) and in assay [3] (read-out: IC50) were “Not Active”, “Not Active” and 3.1 µM, respectively. Also, the inhibition result in assay [4] is “Active”.

In the case of `Cc1cnc(C[S+]([O-])C(c2ccccc2)c2ccccc2)nc1` (stereo unspecified), the values for the IC50 entry in assay [1] (hek293), in assay [2] (hek293) and in assay [3] (read-out: IC50) were “Not Active”, “Not Active” and 156 µM, respectively.

For the compound `[O-][S+](Cc1cccs1)C(c1ccc(F)cc1)c1ccc(F)cc1` (stereo unspecified), the IC50 in assay [1] (read-out: IC50) worked out at 113 µM; in assay [2] (read-out: IC50), 120 µM; in assay [3] (read-out: IC50), 4 µM.

As for `COC1NN=C(C[S+]([O-])C(c2ccccc2)c2ccccc2)S1` (stereo unspecified), the values for the IC50 in assay [1] (read-out: IC50), in assay [2] (hek293) and in assay [3] (read-out: IC50) were 146 µM, “Not Active” and 108 µM, respectively.

As to `Cc1cc(O)nc(C[S+]([O-])C(c2ccccc2)c2ccccc2)n1` (stereo unspecified), the IC50 result is “Not Active” in assay [1] (hek293), “Not Active” in assay [2] (hek293) and 109 µM in assay [3] (read-out: IC50).

For `[O-][S+](Cc1ccsc1Br)C(c1ccccc1)c1ccccc1` (stereo unspecified), the IC50 in assay [1] (read-out: IC50) came to 144 µM; in assay [2] (read-out: IC50) it was 59.6 µM; in assay [3] (read-out: IC50), 29.3 µM.

For the compound `Cc1scc(C[S+]([O-])C(c2ccccc2)c2ccccc2)c1C` (stereo unspecified), the IC50 entry in assay [1] (hek293) was “Not Active”; in assay [2] (hek293) it was “Not Active”; in assay [3] (read-out: IC50), 284 µM.

In the case of `[O-][S+](Cc1ccc(Cl)s1)C(c1ccccc1)c1ccccc1` (stereo unspecified), the IC50 in assay [1] (read-out: IC50) amounted to 68.4 µM; in assay [2] (read-out: IC50) it was 57.2 µM; in assay [3] (read-out: IC50), 12.8 µM.

`[O-][S+](Cc1cccs1)C(c1ccccc1)c1ccc(Br)cc1` (stereo in doubt; 11g): the IC50 in assay [3] (read-out: IC50) is 3.7 µM.

With `Cc1ccc(C(c2ccc(C)cc2)[S+]([O-])Cc2cccs2)cc1` (stereo unspecified), the results for the IC50 entry in assay [1] (hek293), in assay [2] (hek293) and in assay [3] (read-out: IC50) were “Not Active”, “Not Active” and 5.8 µM, respectively.

Regarding `COc1ccnc(C[S+]([O-])C(c2ccccc2)c2ccccc2)c1OC` (stereo unspecified), the IC50 entry in assay [1] (hek293), in assay [2] (hek293) and in assay [3] (hek293) was “Not Active” each time.

On to `[O-][S@@+](Cc1cccs1)[C@@H](c1ccccc1)c1ccc(Br)cc1`, for which the IC50 result in assay [1] (hek293) was “Not Active”; in assay [2] (hek293) it was “Not Active”; in assay [3] (read-out: IC50) it was 4.1 µM.

Consider `COc1cc(C)nc(C[S+]([O-])C(c2ccccc2)c2ccccc2)n1` (stereo unspecified), for which the values for the IC50 in assay [1] (read-out: IC50), in assay [2] (hek293) and in assay [3] (read-out: IC50) were 228 µM, “Not Active” and 90.5 µM, respectively.

For `NC(=O)C[S+]([O-])C(c1ccccc1)c1ccccc1` (stereo unspecified) [MODAFINIL], in assay [1] (read-out: IC50), the IC50 is 284 µM.

Regarding `Cc1cc(C[S+]([O-])C(c2ccccc2)c2ccccc2)nc(C)n1` (stereo unspecified), the values for the IC50 in assay [1] (read-out: IC50), in assay [2] (hek293) and in assay [3] (read-out: IC50) were 768 µM, “Not Active” and 82.6 µM, respectively.

As for `Cc1ccc(C(c2ccccc2)[S+]([O-])Cc2cccs2)cc1` (stereo unspecified), the results for the IC50 in assay [1] (read-out: IC50), in assay [2] (read-out: IC50) and in assay [3] (read-out: IC50) were 152 µM, 118 µM and 2 µM, respectively.

For the compound `[O-][S+](Cc1ccsc1)C(c1ccccc1)c1ccccc1` (stereo unspecified), the IC50 in assay [1] (read-out: IC50) is 57.6 µM; in assay [2] (hek293), “Not Active”; in assay [3] (read-out: IC50) it was 3 µM.

For the compound `Cc1nnc(C[S+]([O-])C(c2ccccc2)c2ccccc2)s1` (stereo unspecified), the IC50 entry in assay [1] (hek293), in assay [2] (hek293) and in assay [3] (hek293) was “Not Active” throughout.

With `Cc1noc(C[S+]([O-])C(c2ccccc2)c2ccccc2)n1` (stereo unspecified), the values for the IC50 entry in assay [1] (hek293), in assay [2] (hek293) and in assay [3] (read-out: IC50) were “Not Active”, “Not Active” and 56.7 µM, respectively.

On to `[O-][S+](Cc1sccc1Cl)C(c1ccccc1)c1ccccc1` (stereo unspecified), for which the IC50 in assay [1] (read-out: IC50) is 188 µM; in assay [2] (hek293), “Not Active”; in assay [3] (read-out: IC50), 4.9 µM.

In the case of `[O-][S+](Cc1cc(Br)cs1)C(c1ccccc1)c1ccccc1` (stereo unspecified), the IC50 result in assay [1] (hek293) was “Not Active”; in assay [2] (read-out: IC50), 70.9 µM; in assay [3] (read-out: IC50), 13.7 µM.

Turning to `[O-][S+](Cc1cccs1)C(c1ccccc1)c1ccc(Br)cc1` (stereo in doubt; 11h), the IC50 in assay [3] (read-out: IC50) was 2.4 µM.

Regarding `O=c1[nH]nc(C[S+]([O-])C(c2ccccc2)c2ccccc2)s1` (stereo unspecified), the values for the IC50 in assay [1] (read-out: IC50), in assay [2] (hek293) and in assay [3] (read-out: IC50) were 85.7 µM, “Not Active” and 38.1 µM, respectively.

Consider `[O-][S+](Cc1cccs1)C(c1ccc(Cl)cc1)c1ccc(Cl)cc1` (stereo unspecified), for which the IC50 entry is “Not Active” in assay [1] (hek293), “Not Active” in assay [2] (hek293) and 7.2 µM in assay [3] (read-out: IC50).

The values are drawn from ChEMBL document CHEMBL4028886 (J Med Chem, 2017).
